Assays:
[1] = Partition coefficient (logD7.4); format: physicochemical; conditions: octanol/water, pH 7.4
[2] = Alkaline hydrolysis rate of the compound; format: ADME
In short: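 Alkaline hydrolysis rate constants measured at several pH values at 25 °C. Loss of the long-wavelength UV chromophore (λmax typically 300-345 nm) was followed by spectrophotometer.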

Neutrophil elastase = target: T1, Neutrophil elastase (Homo sapiens, UniProt P08246); test: Inhibition of human leukocyte elastase
T1 sequence (P08246 whole entry): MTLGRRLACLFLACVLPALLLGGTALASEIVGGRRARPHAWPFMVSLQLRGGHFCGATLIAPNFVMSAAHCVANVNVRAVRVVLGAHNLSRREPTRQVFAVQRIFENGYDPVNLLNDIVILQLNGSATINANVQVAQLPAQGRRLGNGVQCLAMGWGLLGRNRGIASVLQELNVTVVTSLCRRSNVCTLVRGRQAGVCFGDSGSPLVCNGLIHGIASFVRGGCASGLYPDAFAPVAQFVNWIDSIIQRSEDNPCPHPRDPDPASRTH

Row | Structure (SMILES) | logD [1] | Log kOH- [2] | Ki (Neutrophil elastase) [nM]
1 | CC(C)NC(=O)[C@H](CC(N)=O)Nc1nc2ccccc2c(=O)o1 | 0.2 | 1.45 | 2140
2 | O=c1oc(SCc2ccccc2)nc2ccccc12 | 3.6 | 2.33 | 39.8
3 | Cc1ccc2c(=O)oc(NC(C)C)nc2c1C | 3.8 | 0.46 | 708
4 | CC(=O)Nc1ccc2c(=O)oc(NC(C)C)nc2c1 | 1.2 | 0.92 | 148
5 | Cc1cccc2nc(NC(C)C)oc(=O)c12 | 3 | 0.41 | –
6 | NC(=O)[C@@H]1CCCN1c1nc2ccccc2c(=O)o1 | 0.4 | 1.21 | 240
7 | O=c1oc(NCc2ccccc2)nc2ccccc12 | 2.8 | 1.12 | 955
8 | CCOC(=O)CCCNc1nc2ccccc2c(=O)o1 | 2.3 | 1.21 | 18600
9 | O=c1oc(NC2CCCCC2)nc2ccccc12 | 3.5 | 0.89 | 112
10 | COc1cccc2nc(Nc3ccccc3)oc(=O)c12 | 3.1 | 0.41 | 158000
11 | Cc1cccc2nc(C(F)(F)C(F)(F)C(F)(F)F)oc(=O)c12 | 2.9 | 2.75 | 30.9
12 | CCc1cc(N)cc2nc(NC(C)C)oc(=O)c12 | 1.6 | -1.26 | 17
13 | CC(C)(C)c1nc2ccccc2c(=O)o1 | – | 1.38 | 8910
14 | O=c1oc(CBr)nc2ccccc12 | – | 2.06 | 955
15 | NC(=O)C1CCCN1c1nc2ccccc2c(=O)o1 (stereo not drawn) | 0.4 | 1.21 | 178
16 | CCCCCCCCNc1nc2ccccc2c(=O)o1 | – | 0.03 | 31600
17 | CCc1cccc2nc(N[C@@H](CC(C)C)C(=O)OC)oc(=O)c12 | – | 0.48 | 12
18 | CCSc1nc2ccccc2c(=O)o1 | 3 | 2.19 | 8.13
19 | Cc1ccc2nc(C(F)(F)F)oc(=O)c2c1 | – | 3.23 | 513
20 | CCOC(=O)Nc1ccc2c(=O)oc(OCC)nc2c1 | – | 1.46 | 17.8
21 | CCCCCCNc1nc2ccccc2c(=O)o1 | 3.8 | 0.96 | –
22 | CCOc1nc2cccc(C)c2c(=O)o1 | – | 1.31 | 0.115
23 | COC(=O)[C@H](Nc1nc2ccccc2c(=O)o1)c1ccccc1 | 2.6 | 1.39 | 27.5

Row | Structure (SMILES) | logD [1] | Log kOH- [2] | Ki (Neutrophil elastase) [nM]
24 | CCOc1nc2ccccc2c(=O)o1 | – | 1.91 | 6.46
25 | Cc1ccc2nc(C)oc(=O)c2c1 | 1.8 | 1.36 | 34700
26 | CCOc1nc2cccc(CC)c2c(=O)o1 | – | 1.17 | 0.0427
27 | CC(C)N(c1nc2ccccc2c(=O)o1)C(C)C | 3.7 | 0.79 | 2570
28 | Cc1nc2cc3ccccc3cc2c(=O)o1 | 2.8 | 2.19 | 7240
29 | CSc1nc2ccccc2c(=O)o1 | – | 2.16 | 20.9
30 | CCOc1nc2cccc(CBr)c2c(=O)o1 | – | 1.93 | 0.0676
31 | O=c1oc(N2CCCC2)nc2ccccc12 | – | 0.97 | 1910
32 | COC(=O)[C@H](CC(C)C)Nc1nc2cccc(C)c2c(=O)o1 | 3.7 | 0.59 | 251
33 | COC(=O)C(Nc1nc2ccccc2c(=O)o1)c1ccccc1 (stereo not drawn) | 2.6 | 1.39 | 46.8
34 | O=c1oc(C(F)(F)F)nc2ccccc12 | 1.9 | 3.52 | 170
35 | Nc1cccc(CNc2nc3ccccc3c(=O)o2)c1 | – | 1.18 | 1580
36 | CCc1cccc2nc(C)oc(=O)c12 | – | 0.73 | 120
37 | CCOc1nc2cc(N)ccc2c(=O)o1 | – | 0.2 | 5.75
38 | COc1cc2nc(OCc3ccccc3)oc(=O)c2cc1OC | – | 0.97 | 933
39 | Cc1nc2ccccc2c(=O)o1 | 1.3 | 1.69 | 4790
40 | O=c1oc(-c2cccc([N+](=O)[O-])c2)nc2ccccc12 | – | 1.82 | 4370
41 | O=c1oc(OCc2ccccc2)nc2ccccc12 | – | 1.99 | 56.2
42 | CC(C)NC(=O)[C@H](CCC(N)=O)Nc1nc2ccccc2c(=O)o1 | -0.3 | 1.3 | 550
43 | O=c1oc(N2CCCCC2)nc2ccccc12 | 3 | – | 646
44 | CCNc1ccc2c(=O)oc(NC(C)C)nc2c1 | 2.4 | – | 692
45 | Cc1nc2c(C)cccc2c(=O)o1 | 2.1 | 1.18 | 7410
46 | CCc1cc(N(C)C)cc2nc(NC(C)C)oc(=O)c12 | – | -1.88 | 110

Row | Structure (SMILES) | logD [1] | Log kOH- [2] | Ki (Neutrophil elastase) [nM]
47 | COC(=O)[C@H](CC(C)C)Nc1nc2cc(C)cc(C)c2c(=O)o1 | 4 | -0.18 | 1260
48 | CCOc1nc2cccc(C(C)C)c2c(=O)o1 | – | 0.96 | 0.0708
49 | CCN(CC)c1ccc2c(=O)oc(NC(C)C)nc2c1 | – | -0.99 | 5500
50 | CCCCNc1nc2ccccc2c(=O)o1 | 3.1 | 1.09 | –
51 | CCC(C)Nc1nc2ccccc2c(=O)o1 (stereo not drawn) | – | 0.92 | 43.7
52 | CNc1nc2ccccc2c(=O)o1 | 1.7 | 1.38 | –
53 | CCc1ccc2c(=O)oc(NC(C)C)nc2c1 | 3.2 | 0.69 | 182
54 | CC(C)COC(=O)N(C)c1nc2ccccc2c(=O)o1 | – | 2.21 | 2.69
55 | O=c1oc(Nc2ccccc2)nc2ccccc12 | 3.5 | 1.18 | 11000
56 | O=c1oc(N2CCOCC2)nc2ccccc12 | – | 1.5 | 708
57 | CCSc1nc2cc(CC)ccc2c(=O)o1 | – | 1.66 | 20.9
58 | COc1cccc2nc(C(F)(F)F)oc(=O)c12 | – | 3.54 | 417
59 | C[C@H](N)C(=O)c1nc2ccccc2c(=O)o1 | – | 1.76 | 759
60 | CC(C)COc1nc2ccccc2c(=O)o1 | – | 1.83 | 11.5
61 | Cc1ccccc1CNc1nc2ccccc2c(=O)o1 | – | 1.01 | 2820
62 | Cc1nc2cccc(C)c2c(=O)o1 | – | 0.85 | 1000
63 | Cc1ccc(C)c2c(=O)oc(NC(C)C)nc12 | – | 0.2 | 6.61
64 | CCCNc1nc2ccccc2c(=O)o1 | 2.4 | – | –
65 | CC(=O)N(C)c1nc2ccccc2c(=O)o1 | – | 2.57 | 5.75
66 | CCCCN(C(C)=O)c1nc2ccccc2c(=O)o1 | – | 2.48 | 10
67 | CCc1cc(OC)cc2nc(NC(C)C)oc(=O)c12 | – | -0.6 | 11
68 | Cc1cccc2c(=O)oc(NCc3ccccc3)nc12 | – | 0.92 | 2000
69 | CCOC(=O)CNc1nc2ccccc2c(=O)o1 | – | 1.4 | 64600

Reference: ChEMBL document CHEMBL1125034, “Design and synthesis of 4H-3,1-benzoxazin-4-ones as potent alternate substrate inhibitors of human leukocyte elastase” (J Med Chem, 1990)
